This is a sample that favours compounds with a hit; in the whole collection about 1.9% have one here.
CHRM5 antagonist: antagonists of human muscarinic M5 receptor (CHRM5) | inhibition, % at 3 µM | CHO-hM5 cells, Fluo-8 calcium fluorescence, ACh EC80 | 360,000 compounds, 0.59% hits;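 active = inhibition above a per-plate cutoff, the mean of that plate's test compounds plus 3 SD, cut at about 27% in these data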;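 also: 0% = acetylcholine EC80 with DMSO and 100% = DMSO without agonist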
Target sequence (P08912 whole entry, looked up): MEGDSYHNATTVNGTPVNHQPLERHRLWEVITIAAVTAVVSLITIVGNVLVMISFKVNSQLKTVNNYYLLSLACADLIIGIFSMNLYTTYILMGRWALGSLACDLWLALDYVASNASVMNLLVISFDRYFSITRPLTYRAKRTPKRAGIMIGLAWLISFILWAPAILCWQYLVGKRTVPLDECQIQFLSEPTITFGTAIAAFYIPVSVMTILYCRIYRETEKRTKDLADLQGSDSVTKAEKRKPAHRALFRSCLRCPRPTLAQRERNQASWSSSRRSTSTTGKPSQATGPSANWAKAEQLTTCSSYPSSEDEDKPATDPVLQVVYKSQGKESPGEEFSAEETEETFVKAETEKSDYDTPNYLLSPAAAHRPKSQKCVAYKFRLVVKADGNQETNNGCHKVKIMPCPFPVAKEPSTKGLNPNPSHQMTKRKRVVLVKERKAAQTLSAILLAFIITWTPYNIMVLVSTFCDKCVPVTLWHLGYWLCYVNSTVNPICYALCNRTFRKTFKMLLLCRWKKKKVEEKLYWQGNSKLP
CHRM4 PAM: CHRM4 positive allosteric modulation. P08173. CHO-K1 hM4/Gqi5, Fluo-8 calcium fluorescence, ACh EC20; 0% = ACh EC20, 100% = maximal ACh. activation, % at 3 µM. 360,000 compounds, 0.4% hits;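 active = activation above its plate's cutoff, the mean activation of sample wells plus 3 SD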
M5 PAM: CHRM5 positive allosteric modulation | activation, % at 3 µM | CHO-K1 hM5, Fluo-8 calcium, ACh EC20 PAM; 0% = ACh EC20, 100% = ACh EC100 | AID 624038 | P08912 | 360,000 compounds, 0.3% hits;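 active = activation above the run cutoff, the mean activation of all test compounds plus 3 SD, cut at about 18% in these data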
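Probe or stimulus: acetylcholine, EC20 level; Assay system: human M5 receptor in CHO-K1 cells; Schedule: compound preincubation 140 s before EC20 acetylcholine addition; Technique: intracellular calcium via Fluo-8 fluorescence; Dosing: single-point, 3 µM nominal; Read-out basis: percent activation from peak-over-basal fluorescence ratio, scaled EC20-to-EC100 acetylcholine; Repeats: one well per compound, no replicates.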
M5 ag: CHRM5 agonism in calcium assay. P08912. CHO-K1 hM5 cells, Fluo-8 calcium fluorescence; 0% DMSO wells, 100% maximal acetylcholine response. activation, % at 3 µM. 360,000 compounds, 0.19% hits. AID 624037;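 active = activation above the run's mean over test compounds plus 3 SD, cut at about 23% in these data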;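 also: signal is peak over basal fluorescence ratio across the kinetic read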
M4 ag: CHRM4 agonism in calcium assay. CHO-K1 hM4/Gqi5, Fluo-8 calcium fluorescence; vehicle 0%, full acetylcholine response 100%. activation, % at 3 µM. 360,000 compounds, 0.14% hits;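 active = activation above the run mean over all test wells plus 3 SD, cut at about 32% in these data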;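 also: peak over basal fluorescence ratio per well then scaled between controls; 0% = DMSO wells and 100% = acetylcholine at EC100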
M4 antag: blocks acetylcholine activation of human M4 receptor; P08173; CHO-hM4 cells, ACh EC80, Fluo-8 calcium fluorescence; inhibition, % at 3 µM; 360,000 compounds, 0.73% hits; AID 624125;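 active = inhibition above its plate's cutoff, the mean inhibition of sample wells plus 3 SD, cut at about 27% in these data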;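 also: 0% = acetylcholine EC80 with DMSO and 100% = DMSO without agonist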
Numbers without * were called inactive.

SMILES	CHRM5 antagonist	CHRM4 PAM	M5 PAM	M5 ag	M4 ag	M4 antag
CCC(C)c1ccccc1NC(=O)COc1ccc(-n2cnnn2)cc1 (stereo not drawn)	0.2	20.4*	0.8	0.9	2.5	-13.2
COc1ccccc1CNc1nc(NCc2ccccc2SC)c2sccc2n1	30.3*	-9.4	-14.0	1.6	12.8	32.3*
CSc1cccc(NC(N)=O)c1	-3.8	0.3	8.1	3.9	-0.1	-4.8
CCN(CC#CCC(O)(c1ccccc1)c1ccccc1)C(C)C	18.3	-15.4	-19.0	-7.7	2.0	31.3*
O=C(CSc1nc2ccccc2[nH]1)N1CCN(C(=O)c2ccco2)CC1	-4.7	-6.1	-0.4	-2.4	0.4	1.7
COc1ccccc1Cc1c(-c2ccc(Cl)cc2)nc2c(C)cc(Br)cn12	1.5	-7.4	-0.5	-4.7	-1.0	-3.7
C#CCOCCOCCOCCNc1nc(N2CCN(C(=O)CCCCCCCCCCNC(=O)[C@@H](CCC(=O)O)n3cc(CCCCCN)nn3)CC2)nc(N2CCN(C(=O)CCCCCCCCCCNC(=O)[C@H](CCCCN)n3cc(C[C@@H](C)CC)nn3)CC2)n1	9.5	-11.9	-0.5	-0.2	32.9*	4.4
O=C(Nc1ccc(Cl)cc1)Nc1nc(-c2ccccc2O)cs1	35.6*	-22.5	-30.7	7.7	17.7	29.3*
CCOc1cccc(C(=O)Nc2cccc(C(=O)NCC(C)C)c2)c1	0.9	-8.6	-6.7	-0.1	2.9	14.3
Oc1ccc(Cl)cc1CNCc1ccc(F)cc1	0.2	5.0	4.2	22.3	10.9	-15.1
Cc1cccc(-n2ncc3c(N4CCOCC4)ncnc32)c1	-3.9	7.0	-0.5	3.1	6.4	-10.6
CCC(C)N(C)Cc1cccc(C2(O)CCN(S(=O)(=O)c3ccc(F)c(C)c3)CC2)c1 (stereo not drawn)	20.0	-40.5	-19.4	-7.5	0.3	66.2*
CC1=NN(C(=S)Nc2ccccc2)C(C)(C)C1	10.2	2.0	18.8*	-2.8	0.5	1.7
COc1ccc(F)cc1S(=O)(=O)n1nnc2ccccc21	-0.5	21.6*	16.3	-10.2	1.4	-18.1
COc1ccc(CC(=O)Nc2nc(-c3ccc(OC)c(OC)c3)cs2)cc1OC	-0.7	-0.8	-12.4	23.4*	25.1	-13.7
Oc1nc(-c2ccc(Cl)cc2)n2ccncc12	11.4	-0.3	-1.4	-3.9	0.9	-5.2
C[N+]1(CCC(=O)c2ccccc2)CCCCC1	-8.1	-1.6	7.2	-3.7	0.5	4.2
COc1ccc(NS(=O)(=O)c2ccc(-c3coc(C)n3)cc2)cc1	-5.1	5.3	2.8	4.9	9.7	0.5
CN(c1ccccc1)S(=O)(=O)c1ccc(NC(=O)c2nc(S(C)(=O)=O)ncc2Cl)cc1	31.4*	-13.8	-11.7	2.3	20.7	78.2*
CCOC(=O)c1c(C)nsc1NC(=O)C1CCCCC1	-10.4	13.5*	7.6	2.7	-0.7	-25.8
COc1ccc(C2C(C(=O)NCc3ccco3)CCC(=O)N2c2ccc(OC)cc2)cc1 (stereo not drawn)	3.2	4.0	46.0*	-4.3	0.3	-5.1
COc1ccc(-n2cc(CNCc3cccnc3)c(-c3cccc(F)c3)n2)cc1	7.0	4.0	0.8	-0.4	4.7	-6.2
C[C@H](CO)N1C[C@H](C)[C@@H](CN(C)S(C)(=O)=O)Oc2ccc(NC(=O)Nc3ccccc3)cc2C1=O	0.1	4.1	21.8*	2.1	2.8	-2.0
C/C(=N/NC(=O)CSc1nc2ccccc2n1C)c1ccc(O)cc1	-7.2	-4.6	-3.7	-0.8	3.0	-0.5
CN1CCC=C(C(=O)N2c3ccccc3Sc3ccc(Cl)cc32)C1	98.9*	-58.8	-31.9	-22.1	2.4	86.1*
SMILES	CHRM5 antagonist	CHRM4 PAM	M5 PAM	M5 ag	M4 ag	M4 antag
CCCCCn1c(=O)[nH]c2cc(C(=O)NCCc3ccc(OC)c(OC)c3)ccc2c1=O	-5.2	1.4	8.6	-1.4	0.5	-4.3
O=C(Nc1cccc(S(=O)(=O)N2CCOCC2)c1)C1CCCC1	-4.5	6.5	8.9	2.5	1.5	-18.5
Cn1cc(C(=O)c2ccccc2C(=O)O)cc1C(=O)C(Cl)(Cl)Cl	0.1	1.2	-0.8	1.4	0.4	-6.3
Cc1cccc(-n2ncc3c(N4CCCC4)ncnc32)c1	0.9	23.2*	-4.1	1.0	5.8	-3.1
CC1(C)CC(=O)C2=C(C1)OC(N)=C(C#N)C2c1cccs1 (stereo not drawn)	1.1	-7.7	-6.0	-1.0	0.2	6.1
O=C1c2cccc3cccc(c23)C(=O)N1Nc1ccccc1	4.0	6.5	0.3	1.2	2.7	-4.2
O=C(CSc1nc(O)cc(=O)n1-c1ccccc1)Nc1ccc2c3c(cccc13)CC2	-4.4	19.5*	7.6	0.3	1.1	-12.3
O=C1NC(=S)S/C1=C\c1cc(Cl)cc(Cl)c1O	29.6*	-13.3	-40.8	192.7*	51.5*	12.2
CSc1nc(-c2ccco2)nn1S(=O)(=O)c1ccc(C)cc1	0.2	4.9	0.0	0.1	1.7	-9.2
CCCCc1cc(=O)oc2cc(OCc3cc(OC)c(OC)c(OC)c3)c(Cl)cc12	0.4	15.5*	13.2	-1.6	3.3	-3.8
COc1ccc(C2(O)CCN(C(=O)c3c(F)cccc3F)CC2)cc1	4.5	0.3	-1.4	1.5	0.6	1.1
N#C/C(=C\c1ccc(N2CCOCC2)o1)C(=O)Nc1ccc(O)cc1	12.7	-4.9	-10.2	24.3*	9.5	-2.7
COc1ccc(NS(=O)(=O)c2ccc(-c3coc(C)n3)cc2)cc1OC	50.8*	-14.2	-13.6	7.2	27.5	46.9*
N#C/C(=C/c1ccc(N2CCOCC2)o1)C(=O)NC1CCCCC1	15.6	-2.6	-8.8	30.5*	9.6	-1.1
COc1cc2ccccc2cc1C(=O)Nc1ccc(CN2CCOCC2)cc1	-3.6	0.1	-0.8	-0.4	3.9	-1.6
O=C(CCC(=O)N1CCN(c2ccc(F)cc2)CC1)c1ccc(Cl)cc1	2.6	-4.7	-4.9	1.2	6.8	-7.7
COc1ccc(NC(=O)CSc2nc(O)cc(=O)n2-c2ccccc2)cc1	-14.6	12.4	15.9	0.3	0.8	-8.9
CCCCOC(=O)c1cc(=O)[nH]c2ccccc12	3.0	-6.5	-1.5	-1.1	-1.1	3.4
CCCc1cc(=O)oc2cc(OCc3cc(OC)c(OC)c(OC)c3)c(Cl)cc12	-5.5	5.1	7.7	0.7	0.9	-3.5
COc1ccc(NC(=S)NCc2cccnc2)cc1OC	-10.8	23.4*	19.6*	-0.8	3.8	-11.1
CCOc1ccc(NC(C(=O)Nc2cccc(C(C)=O)c2)c2ccccc2)cc1 (stereo not drawn)	3.6	-6.0	-3.3	-3.6	2.8	-1.5

High-throughput results deposited in PubChem by The Scripps Research Institute Molecular Screening Center.
